Results as given in PubChem BioAssay AID504383 (The Scripps Research Institute Molecular Screening Center, 2011).
The whole screen tested about 2,500 compounds, of which about 1,200 (48%) were called active. The set was probably picked from earlier hits. The list shows a part of the results. Values without a mark were called inactive.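 Rule for the calls: active = mean activation above the low control average plus 3 SD, as set in the primary screen (cut at about 12% in these data); inactive = the rest.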

molecular target: Troponin I, cardiac muscle (Homo sapiens) + Troponin T, cardiac muscle (Homo sapiens) + Troponin C, slow skeletal and cardiac muscles (Homo sapiens) (UniProt P19429+P45379+P63316); experiment: calcium sensitizers of cardiac thin filaments – biochemical, IANBD-TnC fluorescence, triplicate, confirmation (AID 504383); conditions: IANBD-labeled cardiac RTF, Ca2+ sensitivity fluorescence; at 7.2 µM; active compounds read high; scaled from EC20 to saturating calcium; tested at EC20 calcium, 0.472 mM;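 note: 0% = DMSO at 0.472 mM calcium and 100% = DMSO at 2.9 mM calcium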
Outline: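 System: Labelled thin filament complex | Technique: Filament fluorescence intensity | Benchmarks: Low control EC20 calcium, high control EC100 calcium | Timing: 15 min at 25 °C | Compound dosing: One dose, 7.2 µM nominal | Probe or stimulus: Ca2+ 0.472 mM, EC20 level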

Row | SMILES | activation
1 | CCN(CC)c1ccc(/C=C2\C(=O)c3ccc(C(=O)O)cc3C2=O)cc1 | 28.1% (active)
2 | Cc1ccccc1-n1c(SCc2c(C)noc2C)nnc1-c1cccnc1 | 13.8% (active)
3 | Nc1ccc2c3c(cccc13)C(=O)N(c1ccccc1)C2=O | 10.9%
4 | C[n+]1ccc(/C=C/c2c[nH]c3ccccc23)cc1 | 45.7% (active)
5 | CCN(CC)c1ccc2oc(=O)c(C)nc2c1 | 364% (active)
6 | O=C(N/C(=C/c1cn(-c2ccccc2)nc1-c1ccccc1)C(=O)N1CCOCC1)c1ccc(Cl)cc1Cl | 12.7% (active)
7 | CCc1nc(Nc2ccc(O)cc2)c2oc3ccccc3c2n1 | 56.6% (active)
8 | COc1ccc(C(=O)c2sc3nc(-c4ccccc4)ccc3c2N)cc1 | 85.5% (active)
9 | OCCN1CCN(CC(O)COc2ccc(C34CC5CC(CC(C5)C3)C4)cc2)CC1 (configuration not stated) | 90.4% (active)
10 | Cc1noc(C)c1C(=O)Nc1nc2ccccc2s1 | 28.4% (active)
11 | Cc1cc[n+](-c2[nH]c(=O)sc2/C=N/NC([S-])=Nc2ccccc2)cc1 | 18.3% (active)
12 | OCC[n+]1ccc(/C=C/c2c[nH]c3ccccc23)cc1 | 6.81%
13 | O=C(CSc1ccc(Cl)cc1)Nc1cccc(NC(=O)c2ccco2)c1 | 9.78%
14 | COc1cc2cc(CN(Cc3cccnc3)C(=O)NCc3ccccc3)c(=O)[nH]c2cc1OC | 324% (active)
15 | O=C(Nc1cnn(Cc2c(Cl)cccc2Cl)c1)C(c1ccccc1)c1ccccc1 | 4.3%
16 | N#C/C(=C/c1ccc(N2CCOCC2)o1)C(=O)N1CCOCC1 | 10.1%
17 | O=C(CSc1nnc(COc2ccccc2)o1)N1CCN(c2ccccc2)CC1 | 55.2% (active)
18 | COc1ccc(N(C(=O)c2ccc(C)cc2)S(=O)(=O)c2cccs2)cc1 | 175% (active)
19 | Cn1cc(C2=C(c3ccc(Cl)cc3Cl)C(=O)NC2=O)c2ccccc21 | 32.9% (active)

Row | SMILES | activation
20 | CCN(CC)CCN1C(=O)c2cccc3cc(N)cc(c23)C1=O | 128% (active)
21 | Cc1cn2c(N)c(C=C3C=C(Cl)C(=O)C(Cl)=C3)c(=O)nc2s1 | 17.6% (active)
22 | COc1ccc(/C=C2\Oc3cc(OCC(N)=O)ccc3C2=O)cc1OC | 6.98%
23 | O=C(c1ccccc1)c1ccncc1 | 5.78%
24 | CCNC(=O)NNC(=O)C1CC(c2cccs2)=NO1 (configuration not stated) | 4.43%
25 | Cc1cc(C)c(S(=O)(=O)Nc2ccc3[nH]c(=O)[nH]c3c2)c(C)c1 | 21.2% (active)
26 | CSc1nc2c(c(=O)[nH]c(=O)n2C)n1CCCc1ccccc1 | 3.83%
27 | Cc1cccc(N=Nc2c(O)[nH]c3ccc(F)cc23)c1 | 7.58%
28 | CN(C)c1ccc(/C=C(/C(=O)c2ccc(Cl)cc2Cl)n2cncn2)cc1 | 4.11%
29 | Cc1ccccc1OCCC(=O)Nc1cc(S(=O)(=O)N2CCCCC2)ccc1N1CCN(C)CC1 | 16.9% (active)
30 | CSc1nnc(N(CCC#N)CCC#N)s1 | 35.1% (active)
31 | O=C(Nc1ccc(F)cc1F)c1ccc(COc2c(F)c(F)cc(F)c2F)o1 | 4.6%
32 | CCNc1nc(SCC(N)=O)nc2sc3c(c12)CCN(C)C3 | 6.59%
33 | O=C1c2ccccc2-c2c1cccc2C(=O)N1CCCCCC1 | 9.57%
34 | Cc1cc2c(cc1S(=O)(=O)CCC(=O)NCCc1ccccc1)OCC(=O)N2 | 32.7% (active)
35 | NC(=O)[C@@H]1CCCNc2c(I)cc([N+](=O)[O-])cc2C(=O)N[C@@H](CCC(=O)O)C(=O)N[C@@H](CO)C(=O)N1 | 6.37%
36 | CCOC(=O)C(CCCCCCC(NC(C)=O)(C(=O)OCC)C(=O)OCC)(NC(C)=O)C(=O)OCC | 9.57%
37 | CC(=O)Nc1cccc(C(=O)/C=C/c2ccc(N(C)C)cc2)c1 | 15.4% (active)
38 | CC(C)NC(=O)C1CCCN(c2nnc(-n3cccc3)s2)C1 (configuration not stated) | 1270% (active)

Row | SMILES | activation
39 | O=C(CCc1ccc(S(=O)(=O)NCCc2ccccc2)cc1)N1CCN(Cc2ccc3c(c2)OCO3)CC1 | 1.31%
40 | Cc1ccc(-c2nc(NC(=O)CSc3cc(C)c4ccccc4n3)ns2)cc1 | 4.39%
41 | O=C1Nc2ccccc2/C1=C/c1cnc(-c2ccccc2)[nH]1 | 92.3% (active)
42 | COc1ccccc1CNc1cc(C)ccc1C | 1250% (active)
43 | c1ccc(-c2cnn3c(-c4ccccc4)c(-c4ccccc4)nc3n2)cc1 | 3.13%
44 | Cc1cccc(Nc2c([N+](=O)[O-])c(=O)oc3ccccc23)c1 | 23.2% (active)
45 | CC1CCN(c2oc(-c3ccccc3F)nc2C#N)CC1 | 10.8%
46 | O=C(NCCCN1CCCC1=O)c1cccc(S(=O)(=O)Nc2ccc(Br)cc2)c1 | 10%
47 | CCOC(=O)c1c(-c2ccccc2)csc1NC(=O)/C(C#N)=C\c1ccc(O)c(OC)c1 | 11.3%
48 | O=C(NCc1ccc(F)cc1)c1cccc2c1C(=O)c1ccc(N3CCC(Cc4ccccc4)CC3)cc1S2(=O)=O | 4.35%
49 | CCOc1cc(C#N)ccc1OCC(=O)N1CCc2ccccc2C1 | 12.3% (active)
50 | COc1cc(/C=C/C(O)=C/C(=O)/C=C/c2ccc(O)cc2)ccc1O | 8.41%
51 | CCOC(=O)c1cc2c(=O)n3ccccc3nc2n(CCOC)c1=NC(=O)c1c(-c2c(F)cccc2Cl)noc1C | 8.32%
52 | O=C(O)[C@@H]1[C@H]2C[C@H]3c4[nH]c5ccccc5c4CCN3C[C@@H]2CC[C@@H]1O | 1.98%
53 | COC(=O)CCC(=O)OC1(C)C(=O)C=C2C=C(C3CC3)N(c3cccc(C#N)c3)C=C2C1=O (configuration not stated) | 0.81%
54 | Cc1c(C(=O)NC2CC2)oc2ccccc12 | 7.6%
55 | COc1cc(OC)cc(C(=O)NCC(=O)OC2CCOC2=O)c1 (configuration not stated) | 17.4% (active)
56 | O=C(c1cc(Cl)ccc1O)N1CCN(S(=O)(=O)c2cccs2)CC1 | 683% (active)
57 | Cc1onc(-c2c(F)cccc2Cl)c1C(N)=S | 25.8% (active)
